ChEMBL document CHEMBL3853270, “Influence of Birch Bark Triterpenes on Keratinocytes and Fibroblasts from Diabetic and Nondiabetic Donors” (2016)
Active and inactive are the calls of the source. No cut-off for these calls is given here.

Legend:
Keratinocyte [1] = assay: Effect on cellular connection related gene expression in non-diabetic adult human primary keratinocytes assessed as CLDN4 mRNA levels at 9.81 uM after 6 hrs by qPCR analysis; assay type: functional
Keratinocyte [2] = assay: Effect on pro-inflammatory related gene expression in diabetic adult human primary keratinocytes assessed as IL1B mRNA levels at 9.81 uM after 6 hrs by qPCR analysis; assay type: functional
[3] = Effect on wound healing activity in non-diabetic adult human primary keratinocytes assessed as upregulation of TNFalpha protein levels at 1.96 uM after 24 hrs by bead-based suspension array analysis; assay type: functional; settings: Keratinocyte
Keratinocyte [4] = assay: Effect on pro-inflammatory related gene expression in non-diabetic young human primary keratinocytes assessed as IL1B mRNA levels at 9.81 uM after 6 hrs by qPCR analysis; assay type: functional
Keratinocyte [5] = assay: Effect on AQP3 mRNA expression levels in diabetic adult human primary keratinocytes at 1.96 uM after 6 hrs by qPCR analysis; assay type: functional
Summary of the method: (§1)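 Primary keratinocytes from nondiabetic young and adult and diabetic adult donors; 400 000 cells per sample, 6 h exposure at 1.96 or 9.81 μM. RNA extracted and read on a high-throughput qPCR chip. Results are fold change versus 0.1% DMSO solvent control from 5−7 independent experiments over two donors per group, SD, one-way ANOVA with Bonferroni post-test.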

Fibroblast [6] = assay: Effect on growth factor related gene expression in non-diabetic young human primary fibroblasts assessed as GDF15 mRNA levels at 1.96 uM after 6 hrs by qPCR analysis; assay type: functional
Summary of the method: (§2)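 Primary human dermal fibroblasts (young or adult nondiabetic, adult diabetic donor) were treated for 6 h against a 0.1% DMSO solvent control. RNA from 320 000 cells per sample was measured by Fluidigm Biomark high-throughput qPCR. Values are fold change relative to solvent control, from four independent experiments, with SD. One-way ANOVA with Bonferroni post-test was applied.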

Keratinocyte [7] = assay: Effect on chemokines related gene expression in non-diabetic adult human primary keratinocytes assessed as IL8 mRNA levels at 9.81 uM after 6 hrs by qPCR analysis; assay type: functional
Keratinocyte [8] = assay: Effect on pro-inflammatory related gene expression in non-diabetic adult human primary keratinocytes assessed as PTGS2 mRNA levels at 1.96 uM after 6 hrs by qPCR analysis; assay type: functional
[9] = target: Ras-related C3 botulinum toxin substrate 1 (Homo sapiens) (UniProt P63000); assay: Activation of Rac1 in human diabetic primary keratinocytes at 10 nM after 20 mins by immunoblot method
Summary of the method: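 Primary keratinocytes from a diabetic adult donor (NHK-d), exposed 20 min. Lysed in glycerol/Tris pH 7.4/NaCl/NP-40/MgCl2/PMSF buffer and cleared at 4 °C. Supernatant incubated 1 h at 4 °C with glutathione-sepharose beads carrying GST-PAK to pull down active GTP-bound Rac1. Blotted on a 13% gel, probed with anti-Rac1 (1:2.000) and detected by ECL; total Rac1 also measured. CNF1 (2 nM) positive control, n = 3.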

Fibroblast [10] = assay: Effect on antiinflammatory related gene expression in diabetic adult human primary fibroblasts assessed as NFKBIA mRNA levels at 1.96 uM after 6 hrs by qPCR analysis; assay type: functional
Summary of the method: (§3)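 Primary dermal fibroblasts from one nondiabetic young, one nondiabetic adult and one diabetic adult donor; 320 000 cells per sample, 6 h at 1.96 or 9.81 μM. RNA measured on a high-throughput qPCR chip. Fold change versus 0.1% DMSO control, four independent experiments, SD, one-way ANOVA with Bonferroni post-test.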

Keratinocyte [11] = assay: Effect on growth factor related gene expression in non-diabetic young human primary keratinocytes assessed as PDGFB mRNA levels at 9.81 uM after 6 hrs by qPCR analysis; assay type: functional
Summary of the method: (§4)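 Primary human keratinocytes (nondiabetic young or adult, diabetic adult donors) were exposed to compound for 6 h, with 0.1% DMSO as solvent control. Total RNA came from 400 000 cells per sample and was assayed on a Fluidigm Biomark high-throughput qPCR chip. Results are fold change vs solvent control, from 2−4 independent experiments on two donors per group, with SD. Groups were compared by one-way ANOVA with Bonferroni post-test.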

Fibroblast [12] = assay: Effect on chemokines related gene expression in non-diabetic adult human primary fibroblasts assessed as IL8 mRNA levels at 9.81 uM after 6 hrs by qPCR analysis; assay type: functional
Keratinocyte [13] = assay: Effect on growth factor related gene expression in non-diabetic young human primary keratinocytes assessed as GDF15 mRNA levels at 9.81 uM after 6 hrs by qPCR analysis; assay type: functional; summary of the method: as §4
Keratinocyte [14] = assay: Effect on growth factor related gene expression in diabetic adult human primary keratinocytes assessed as GDF15 mRNA levels at 1.96 uM after 6 hrs by qPCR analysis; assay type: functional; summary of the method: as §4
Fibroblast [15] = assay: Effect on antiinflammatory related gene expression in non-diabetic young human primary fibroblasts assessed as SOCS3 mRNA levels at 1.96 uM after 6 hrs by qPCR analysis; assay type: functional; summary of the method: as §3
Fibroblast [16] = assay: Effect on antioxidant related gene expression in diabetic adult human primary fibroblasts assessed as NFE2L2 mRNA levels at 9.81 uM after 6 hrs by qPCR analysis; assay type: functional
Keratinocyte [17] = assay: Effect on MMP1 mRNA expression levels in non-diabetic young human primary keratinocytes at 9.81 uM after 6 hrs by qPCR analysis; assay type: functional; summary of the method: as §1
Keratinocyte [18] = assay: Effect on antiinflammatory related gene expression in non-diabetic adult human primary keratinocytes assessed as NFKBIA mRNA levels at 1.96 uM after 6 hrs by qPCR analysis; assay type: functional; summary of the method: as §1
Keratinocyte [19] = assay: Effect on antiinflammatory related gene expression in non-diabetic young human primary keratinocytes assessed as NFKBIA mRNA levels at 9.81 uM after 6 hrs by qPCR analysis; assay type: functional
Fibroblast [20] = assay: Effect on antiinflammatory related gene expression in non-diabetic adult human primary fibroblasts assessed as NFKBIA mRNA levels at 1.96 uM after 6 hrs by qPCR analysis; assay type: functional; summary of the method: as §3
Keratinocyte [21] = assay: Effect on cellular connection related gene expression in non-diabetic young human primary keratinocytes assessed as GJB2 mRNA levels at 9.81 uM after 6 hrs by qPCR analysis; assay type: functional
Keratinocyte [22] = assay: Effect on pro-inflammatory related gene expression in non-diabetic adult human primary keratinocytes assessed as IL6 mRNA levels at 9.81 uM after 6 hrs by qPCR analysis; assay type: functional
Keratinocyte [23] = assay: Effect on growth factor related gene expression in non-diabetic young human primary keratinocytes assessed as VEGFA mRNA levels at 9.81 uM after 6 hrs by qPCR analysis; assay type: functional; summary of the method: as §4
Fibroblast [24] = assay: Effect on growth factor related gene expression in non-diabetic adult human primary fibroblasts assessed as VEGFA mRNA levels at 1.96 uM after 6 hrs by qPCR analysis; assay type: functional; summary of the method: as §2
Fibroblast [25] = assay: Effect on growth factor related gene expression in diabetic adult human primary fibroblasts assessed as GDF15 mRNA levels at 1.96 uM after 6 hrs by qPCR analysis; assay type: functional; summary of the method: as §2
Fibroblast [26] = assay: Effect on pro-inflammatory related gene expression in non-diabetic young human primary fibroblasts assessed as IL1B mRNA levels at 1.96 uM after 6 hrs by qPCR analysis; assay type: functional
Fibroblast [27] = assay: Effect on pro-inflammatory related gene expression in diabetic adult human primary fibroblasts assessed as IL1B mRNA levels at 1.96 uM after 6 hrs by qPCR analysis; assay type: functional; summary of the method: as §2
[28] = Effect on wound healing activity in non-diabetic adult human primary keratinocytes assessed as upregulation of MIP1alpha protein levels at 1.96 uM after 24 hrs by bead-based suspension array analysis; assay type: functional; settings: Keratinocyte

## C=C(C)[C@@H]1CC[C@]2(CO)CC[C@]3(C)[C@H](CC[C@@H]4[C@@]5(C)CC[C@H](O)C(C)(C)[C@@H]5CC[C@]43C)[C@@H]12 [BETULIN]
Keratinocyte [1]
  fold change (FC): 1.5
Keratinocyte [2]
  fold change (FC): 1
[3]
  Activity: Active
Keratinocyte [4]
  fold change (FC): 0.9
Keratinocyte [5]
  fold change (FC): 0.8
Fibroblast [6]
  fold change (FC): 3.7
Keratinocyte [7]
  fold change (FC): 69.9
Keratinocyte [8]
  fold change (FC): 1
[9]
  Activity: Active
Fibroblast [10]
  fold change (FC): 3.1
Keratinocyte [11]
  fold change (FC): 1.1
Fibroblast [12]
  fold change (FC): 991
Keratinocyte [13]
  fold change (FC): 1.1
Keratinocyte [14]
  fold change (FC): 1.4
Fibroblast [15]
  fold change (FC): 3
Fibroblast [16]
  fold change (FC): 1.5
Keratinocyte [17]
  fold change (FC): 1
Keratinocyte [18]
  fold change (FC): 1.4
Keratinocyte [19]
  fold change (FC): 1.6
Fibroblast [20]
  fold change (FC): 7.5
Keratinocyte [21]
  fold change (FC): 0.8
Keratinocyte [22]
  fold change (FC): 24.1
Keratinocyte [23]
  fold change (FC): 1.4
Fibroblast [24]
  fold change (FC): 1.4
Fibroblast [25]
  fold change (FC): 2.4
Fibroblast [26]
  fold change (FC): 3.3
Fibroblast [27]
  fold change (FC): 7.6
[28]
  Activity: Active
